According to ChEMBL document CHEMBL1121756, “Structure-activity relationships of the cycloalkyl ring of phencyclidine” (J Med Chem, 1981):
Active and inactive are the calls of the source. The calls are words filed in the database; no cut-off is given here.

Legend:
Rattus norvegicus [1] = species: Rattus norvegicus; assay: Relative potency in the rat discriminative stimulus assay, expressed as mg of PCP (= 1.0 mg of compound); format: functional
Summary of the method: (§1)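 Male Fischer-derived CDF rats trained to discriminate PCP (3.0 mg/kg ip, 30 min before session) from saline in a two-choice, discrete-trial avoidance task. In tests, generalization counted if the group averaged ≥90% of 20 trials on the PCP lever. Relative potency versus PCP derived by standard bioassay statistics.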

Rattus norvegicus [2] = species: Rattus norvegicus; assay: Inhibitory concentration for [3H]PCP binding to rat brain homogenate relative to PCP
Summary of the method: (§2)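 Freshly prepared rat brain homogenate aliquots incubated 45 min at 4 °C with 7.0 nM [3H]PCP; bound radioligand measured by filtration. Displacement curve for each analogue fitted visually from a log-probit plot to give IC50. PCP run as standard in each assay, and each analogue's IC50 compared with it.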

Rattus norvegicus [3] = species: Rattus norvegicus; assay: Ability to displace 7.0 nM [3H]PCP binding to rat brain homogenate relative to PCP (IC50= 270 nM); summary of the method: as §2
Rattus norvegicus [4] = assay: Relative potency in the rat discriminative stimulus assay, expressed as mg of PCP (= 1.0 mg of compound); Did not generalize to PCP, No activity seen at doses of <=56 mg/Kg; format: functional, organism-based; summary of the method: as §1
Rattus norvegicus [5] = species: Rattus norvegicus; assay: Ability to displace 7.0 nM [3H]-PCP binding to rat brain homogenate relative to PCP; summary of the method: as §2
Rattus norvegicus [6] = assay: Relative potency in the rat discriminative stimulus assay, expressed as mg of PCP (= 1.0 mg of compound); Did not generalize to PCP, Produced CNS depression at 56 mg/Kg; format: functional, organism-based
Rattus norvegicus [7] = assay: Relative potency in the rat discriminative stimulus assay, expressed as mg of PCP (= 1.0 mg of compound); Did not generalize to PCP, Tonic seizures was observed at 56 mg/Kg; format: functional, organism-based; summary of the method: as §1

| Compound | Relative potency (Rattus norvegicus [1]) | Relative potency (Rattus norvegicus [5]) | further results |
| --- | --- | --- | --- |
| Cl.c1ccc(C2(N3CCCCC3)CCCCC2)cc1 [PHENCYCLIDINE HYDROCHLORIDE] | 1 | – | IC50 (Rattus norvegicus [2]): 270 nM; Relative potency (Rattus norvegicus [3]): 1 |
| c1ccc(C2(N3CCCCC3)CC2)cc1 | – | 0.07 | Relative potency (Rattus norvegicus [4]): inactive |
| Cl.c1ccc(C2(N3CCCCC3)CCCC2)cc1 | 0.37 | 0.12 | – |
| Cl.c1ccc(C2(N3CCCCC3)CCC2)cc1 | 0.19 | 0.08 | – |
| c1ccc(CN2CCCCC2)cc1 | – | 0.02 | Relative potency (Rattus norvegicus [6]): inactive |
| c1ccc(C2(N3CCCCC3)CCCCCCC2)cc1 | – | 0.72 | Relative potency (Rattus norvegicus [7]): inactive |
| Cl.c1ccc(C2(N3CCCCC3)CCCCCC2)cc1 | 0.06 | 0.23 | – |
